# Experimental data published in ChEMBL document CHEMBL1126254, “Specific inhibition of HIV-1 protease by boronated porphyrins” (J Med Chem, 1992).
# Columns and labels:
# [1] = test system: COS A6; test: (§1) Cytotoxicity on COS A6 cells in the absence of 10% fetal calf serum(FCS); type: functional
# In short: (§2)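 COS A6 cells, which are cloned progeny that constitutively release viral capsids, were cultured without fetal calf serum and exposed to compound. Viability was read by MTT stain assay, and the LD50 was derived from it.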
# [2] = target: T1, Human immunodeficiency virus type 1 protease (Human immunodeficiency virus 1, UniProt Q72874); test: Inhibition of HIV-1 protease in 5%DMSO
# In short: (§3)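 Purified recombinant HIV PR activity was followed by cleavage of a decapeptide substrate. Incubation was 30–45 min at 37 °C, and hydrolysis products were quantified by HPLC.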
# [3] = target: T1, Human immunodeficiency virus type 1 protease; test: Inhibition of HIV-1 protease in 10% fetal calf serum(FCS)
# In short: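 COS A6 cells, which constitutively release viral capsids, were exposed to inhibitor in Dulbecco's PBS for 15 min. An equal volume of medium with 10% FCS plus inhibitor was then added and incubation continued for 3.75 h. Capsids were isolated from the supernatant, and polyprotein processing was scored as p24 by ELISA.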
# [4] = as §1; type: functional; conditions: read-out: LD50 (the source's name); in short: as §2
# [5] = target: Human immunodeficiency virus type 2 pol protein (Human immunodeficiency virus 2, UniProt P88142); test: Inhibition of HIV-2 protease in 5%DMSO; in short: as §3
# [6] = target: T1, Human immunodeficiency virus type 1 protease; test: Inhibitory concentration against HIV-1 protease in the absence of DMSO
# In short: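 The water-soluble dipotassium salt was tested against aspartyl proteases with no DMSO present, and IC50 values were determined.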
# [7] = target: HIV-2 protease (Human immunodeficiency virus 2); test: Inhibitory concentration against HIV-2 protease in the absence of DMSO
# Human immunodeficiency virus type 2 pol protein, sequence (P88142 whole entry): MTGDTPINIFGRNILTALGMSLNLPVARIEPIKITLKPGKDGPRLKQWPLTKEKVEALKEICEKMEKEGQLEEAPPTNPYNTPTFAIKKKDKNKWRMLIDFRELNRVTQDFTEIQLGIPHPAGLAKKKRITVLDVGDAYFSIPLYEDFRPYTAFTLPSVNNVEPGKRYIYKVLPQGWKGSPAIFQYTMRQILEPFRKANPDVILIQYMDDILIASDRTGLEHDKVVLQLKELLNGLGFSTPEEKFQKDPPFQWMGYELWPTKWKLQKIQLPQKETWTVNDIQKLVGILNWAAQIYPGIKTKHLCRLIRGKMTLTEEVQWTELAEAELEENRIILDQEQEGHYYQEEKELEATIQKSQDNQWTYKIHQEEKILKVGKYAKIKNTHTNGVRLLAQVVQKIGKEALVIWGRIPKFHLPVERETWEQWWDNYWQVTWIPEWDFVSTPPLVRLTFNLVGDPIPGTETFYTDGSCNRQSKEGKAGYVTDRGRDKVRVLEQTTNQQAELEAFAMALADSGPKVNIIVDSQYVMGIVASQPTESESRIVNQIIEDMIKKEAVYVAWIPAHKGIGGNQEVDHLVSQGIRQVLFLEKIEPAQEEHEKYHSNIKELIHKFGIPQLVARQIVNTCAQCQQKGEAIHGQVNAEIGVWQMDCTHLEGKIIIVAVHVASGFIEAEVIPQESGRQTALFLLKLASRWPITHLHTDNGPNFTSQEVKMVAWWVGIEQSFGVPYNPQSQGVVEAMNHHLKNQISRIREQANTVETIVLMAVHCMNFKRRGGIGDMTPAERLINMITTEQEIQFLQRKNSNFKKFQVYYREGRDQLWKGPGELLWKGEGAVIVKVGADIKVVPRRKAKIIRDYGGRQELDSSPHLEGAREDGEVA
Compound,LD50 [1] [µM],IC50 [2] [µM],IC50 [3] [µM],CC50 ([4]; COS A6) [µM],IC50 [5] [µM],IC50 [6] [µM],IC50 [7] [µM],CC50 [4] [µM]
"3-[18-(2-Carboxy-ethyl)-8,13-bis-(1,2-diacetoxy-ethyl)-3,7,12,17-tetramethyl-22,24-dihydro-porphin-2-yl]-propionic acid;Mn complex",70,,,,,,,
CC[C@H](C)[C@H](NC(=O)[C@H](C(C)C)[C@@H](O)[C@H](O)[C@H](CC1CCCCC1)NC(=O)[C@H](Cc1c[nH]cn1)NC(=O)COc1cccc2ccccc12)C(=O)NCc1ccccn1,,< 0.001,0.75,45,0.03,,,
CC1=C(C(COC(=O)c2ccc3ccccc3c2)OC(=O)c2ccc3ccccc3c2)c2cc3nc(cc4[nH]c(cc5[nH]c(cc1n2)c(C)c5CCC(=O)O)c(CCC(=O)O)c4C)C(C(COC(=O)c1ccc2ccccc2c1)OC(=O)c1ccc2ccccc2c1)=C3C (stereo unspecified),,14,> 150,250,23,,,
CC1=C(CCC(=O)O)c2cc3[nH]c(cc4[nH]c(cc5nc(cc1n2)C(C)=C5C(COC(=O)C1=CCC1)OC(=O)C1=CCC1)c(C)c4C(COC(=O)C1=CCC1)OC(=O)C1=CCC1)c(C)c3CCC(=O)O (stereo unspecified),,0.7,10,25,1.55,0.9,,
CC1=C(C(COC(=O)c2ccccc2)OC(=O)c2ccccc2)c2cc3nc(cc4[nH]c(cc5[nH]c(cc1n2)c(C)c5CCC(=O)O)c(CCC(=O)O)c4C)C(C(COC(=O)c1ccccc1)OC(=O)c1ccccc1)=C3C (stereo unspecified),,14,> 100,250,30,,,
"3-[18-(2-Carboxy-ethyl)-8,13-bis-(1,2-diacetoxy-ethyl)-3,7,12,17-tetramethyl-22,24-dihydro-porphin-2-yl]-propionic acid;Co complex [listing 1 of 2 here]",150,,,,,,,
C=CC1=C(C)c2cc3[nH]c(cc4nc(cc5[nH]c(cc1n2)c(C)c5CCC(=O)O)C(CCC(=O)O)=C4C)c(C)c3C=C [PROTOPORPHYRIN],,300,> 200,< 50,500,,,
CC1=C(C(COC(=O)C23C[C@H]4C[C@@H](C2)C[C@@H](C3)C4)OC(=O)C23C[C@H]4C[C@@H](C2)C[C@@H](C3)C4)c2cc3nc(cc4[nH]c(cc5[nH]c(cc1n2)c(C)c5CCC(=O)O)c(CCC(=O)O)c4C)C(C(COC(=O)C12C[C@H]4C[C@@H](C1)C[C@@H](C2)C4)OC(=O)C12C[C@H]4C[C@@H](C1)C[C@@H](C2)C4)=C3C (stereo partly specified),,5,,250,13,,,
"3-[18-(2-Carboxy-ethyl)-8,13-bis-(1,2-diacetoxy-ethyl)-3,7,12,17-tetramethyl-22,24-dihydro-porphin-2-yl]-propionic acid;Co complex [listing 2 of 2 here]",,,25,,,,,
CC1=C(C(COC(=O)c2ccc(N(C)C)cc2)OC(=O)c2ccc(N(C)C)cc2)c2cc3nc(cc4[nH]c(cc5[nH]c(cc1n2)c(C)c5CCC(=O)O)c(CCC(=O)O)c4C)C(C(COC(=O)c1ccc(N(C)C)cc1)OC(=O)c1ccc(N(C)C)cc1)=C3C (stereo unspecified),,7,75,> 250,18,,,
"3-[18-(2-Carboxy-ethyl)-8,13-bis-(1,2-diacetoxy-ethyl)-3,7,12,17-tetramethyl-22,24-dihydro-porphin-2-yl]-propionic acid;Cu complex [listing 1 of 2 here]",,,,,,,0.47,
CC1=C(C(O)CO)c2cc3nc(cc4[nH]c(cc5[nH]c(cc1n2)c(C)c5CCC(=O)O)c(CCC(=O)O)c4C)C(C(O)CO)=C3C (stereo unspecified),,280,> 200,250,480,,,
"3-[18-(2-Carboxy-ethyl)-8,13-bis-(1,2-diacetoxy-ethyl)-3,7,12,17-tetramethyl-22,24-dihydro-porphin-2-yl]-propionic acid;Cu complex [listing 2 of 2 here]",80,,,,,,,
CC1=C(CCC(=O)O)c2cc3[nH]c(cc4[nH]c(cc5nc(cc1n2)C(C)=C5C(COC(=O)C1=CC1)OC(=O)C1=CC1)c(C)c4C(COC(=O)C1=CC1)OC(=O)C1=CC1)c(C)c3CCC(=O)O (stereo in doubt),,12,> 150,,11,,,250
